Experimental data: ChEMBL document CHEMBL4007421, “Discovery and Preclinical Characterization of 3-((4-(4-Chlorophenyl)-7-fluoroquinoline-3-yl)sulfonyl)benzonitrile, a Novel Non-acetylenic Metabotropic Glutamate Receptor 5 (mGluR5) Negative Allosteric Modulator for Psychiatric Indications” (J Med Chem, 2017)

Key:
[1] = Plasma concentration in ip dosed Wistar rat at anxiolytic MED administered as suspension after 45 mins during Vogel punished drinking conflict test; format: ADME, organism-based
How it was run: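 Vehicle was a suspension containing 5% Tween 80, given i.p. at the Vogel minimum effective dose. Plasma was sampled about 45 min after dosing, right after the Vogel punished drinking test.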

[2] = molecular target: Metabotropic glutamate receptor 5 (Rattus norvegicus, UniProt P31424); test: Displacement of [3H]M-MPEP from mGluR5 in Sprague-Dawley rat cerebrocortical membranes after 60 mins
Metabotropic glutamate receptor 5 (Rattus norvegicus, UniProt P31424), sequence (P31424 whole entry): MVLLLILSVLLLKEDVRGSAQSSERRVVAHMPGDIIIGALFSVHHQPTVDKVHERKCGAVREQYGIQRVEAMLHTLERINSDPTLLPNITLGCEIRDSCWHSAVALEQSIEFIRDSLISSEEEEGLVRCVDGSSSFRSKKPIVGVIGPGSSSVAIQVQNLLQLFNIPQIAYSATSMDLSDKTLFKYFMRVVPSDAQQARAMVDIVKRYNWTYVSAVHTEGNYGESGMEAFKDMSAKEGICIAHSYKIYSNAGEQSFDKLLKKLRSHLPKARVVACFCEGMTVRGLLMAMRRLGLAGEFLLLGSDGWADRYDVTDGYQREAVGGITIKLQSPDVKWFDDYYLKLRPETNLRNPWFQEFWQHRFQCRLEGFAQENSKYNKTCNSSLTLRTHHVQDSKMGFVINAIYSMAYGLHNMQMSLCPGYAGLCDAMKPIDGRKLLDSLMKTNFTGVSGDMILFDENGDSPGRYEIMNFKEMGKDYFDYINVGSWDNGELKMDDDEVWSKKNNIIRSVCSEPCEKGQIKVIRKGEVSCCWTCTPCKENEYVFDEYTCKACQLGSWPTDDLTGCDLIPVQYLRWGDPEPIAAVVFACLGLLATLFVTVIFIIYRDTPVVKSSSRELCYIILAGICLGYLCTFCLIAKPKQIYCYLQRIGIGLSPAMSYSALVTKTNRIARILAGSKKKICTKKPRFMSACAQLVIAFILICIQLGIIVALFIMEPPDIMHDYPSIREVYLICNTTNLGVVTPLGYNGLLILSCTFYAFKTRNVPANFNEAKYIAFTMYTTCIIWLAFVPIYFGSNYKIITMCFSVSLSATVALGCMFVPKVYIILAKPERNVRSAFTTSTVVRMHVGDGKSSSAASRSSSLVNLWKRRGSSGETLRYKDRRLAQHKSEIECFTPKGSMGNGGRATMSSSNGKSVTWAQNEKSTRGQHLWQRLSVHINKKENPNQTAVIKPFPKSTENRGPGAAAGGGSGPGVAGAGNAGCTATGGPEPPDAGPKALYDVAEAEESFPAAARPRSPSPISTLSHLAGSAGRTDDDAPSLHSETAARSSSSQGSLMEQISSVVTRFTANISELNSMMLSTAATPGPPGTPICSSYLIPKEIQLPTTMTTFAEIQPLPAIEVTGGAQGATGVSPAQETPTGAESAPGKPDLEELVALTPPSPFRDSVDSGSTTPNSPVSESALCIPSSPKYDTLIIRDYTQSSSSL

Liver [3] = test: Intrinsic clearance in human liver microsomes at 2.5 uM assessed per gram of liver; format: ADME, microsome
[4] = molecular target: Metabotropic glutamate receptor 5 (Homo sapiens, UniProt P41594); test: Negative allosteric modulation of human mGluR5a expressed in CHO cells assessed as reduction in DHPG-induced cytosolic Ca2+ influx after 10 to 20 mins by fluo-4/AM-dye based fluorometric analysis; format: functional, cell-based
Metabotropic glutamate receptor 5 (Homo sapiens, UniProt P41594), sequence (P41594 whole entry): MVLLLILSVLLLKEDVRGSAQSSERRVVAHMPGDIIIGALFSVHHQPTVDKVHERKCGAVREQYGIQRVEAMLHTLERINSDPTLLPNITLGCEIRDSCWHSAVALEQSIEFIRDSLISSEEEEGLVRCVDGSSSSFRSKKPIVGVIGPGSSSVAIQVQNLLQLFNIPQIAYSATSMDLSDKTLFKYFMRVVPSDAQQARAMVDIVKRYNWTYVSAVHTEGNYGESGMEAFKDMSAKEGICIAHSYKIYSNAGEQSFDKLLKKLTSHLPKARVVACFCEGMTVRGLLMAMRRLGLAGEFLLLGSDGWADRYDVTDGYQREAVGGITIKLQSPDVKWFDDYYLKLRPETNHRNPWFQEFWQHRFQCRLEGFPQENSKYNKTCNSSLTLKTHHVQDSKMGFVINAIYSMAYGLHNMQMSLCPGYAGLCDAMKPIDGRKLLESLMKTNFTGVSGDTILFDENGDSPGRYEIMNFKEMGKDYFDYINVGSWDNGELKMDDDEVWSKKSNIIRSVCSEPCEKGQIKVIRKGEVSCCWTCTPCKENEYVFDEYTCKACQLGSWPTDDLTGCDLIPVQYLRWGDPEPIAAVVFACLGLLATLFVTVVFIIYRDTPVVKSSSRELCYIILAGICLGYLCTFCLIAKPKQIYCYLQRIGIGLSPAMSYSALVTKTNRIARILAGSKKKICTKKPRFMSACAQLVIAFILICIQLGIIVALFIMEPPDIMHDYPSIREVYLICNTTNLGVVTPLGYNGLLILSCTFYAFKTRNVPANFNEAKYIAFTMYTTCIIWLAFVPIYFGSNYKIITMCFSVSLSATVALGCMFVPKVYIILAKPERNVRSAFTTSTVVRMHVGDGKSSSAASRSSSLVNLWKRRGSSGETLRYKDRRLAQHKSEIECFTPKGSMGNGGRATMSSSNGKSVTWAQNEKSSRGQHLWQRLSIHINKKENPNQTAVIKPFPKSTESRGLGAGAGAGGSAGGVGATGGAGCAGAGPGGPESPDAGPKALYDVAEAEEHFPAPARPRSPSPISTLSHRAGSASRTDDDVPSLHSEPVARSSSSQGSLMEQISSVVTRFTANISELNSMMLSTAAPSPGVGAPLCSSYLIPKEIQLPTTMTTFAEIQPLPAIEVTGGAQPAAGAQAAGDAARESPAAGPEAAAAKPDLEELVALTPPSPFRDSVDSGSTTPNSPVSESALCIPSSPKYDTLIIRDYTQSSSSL

Liver [5] = test: Intrinsic clearance in rat liver microsomes at 2.5 uM assessed per gram of liver; format: ADME, microsome
Rattus norvegicus [6] = test: Anxiolytic activity in ip dosed Wistar rat assessed as increase in water drinking time during punished period administered as suspension by Vogel punished drinking conflict test; format: functional; conditions: read-out: MED
How it was run: (§1)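 Vogel punished-drinking test in rats, single i.p. or p.o. dose as suspension in 5% Tween 80; plasma sampled ~45 min after i.p. or ~75 min after p.o. dosing.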

[7] = molecular target: Metabotropic glutamate receptor 5 (Rattus norvegicus) (UniProt P31424); test: Displacement of [3H]M-MPEP from rat mGluR5 expressed in rat cerebrocortical membrane at 1 uM after 60 mins relative to control; format: cell membranes
Metabotropic glutamate receptor 5 (Rattus norvegicus), sequence (P31424 21-1203 limits assumed): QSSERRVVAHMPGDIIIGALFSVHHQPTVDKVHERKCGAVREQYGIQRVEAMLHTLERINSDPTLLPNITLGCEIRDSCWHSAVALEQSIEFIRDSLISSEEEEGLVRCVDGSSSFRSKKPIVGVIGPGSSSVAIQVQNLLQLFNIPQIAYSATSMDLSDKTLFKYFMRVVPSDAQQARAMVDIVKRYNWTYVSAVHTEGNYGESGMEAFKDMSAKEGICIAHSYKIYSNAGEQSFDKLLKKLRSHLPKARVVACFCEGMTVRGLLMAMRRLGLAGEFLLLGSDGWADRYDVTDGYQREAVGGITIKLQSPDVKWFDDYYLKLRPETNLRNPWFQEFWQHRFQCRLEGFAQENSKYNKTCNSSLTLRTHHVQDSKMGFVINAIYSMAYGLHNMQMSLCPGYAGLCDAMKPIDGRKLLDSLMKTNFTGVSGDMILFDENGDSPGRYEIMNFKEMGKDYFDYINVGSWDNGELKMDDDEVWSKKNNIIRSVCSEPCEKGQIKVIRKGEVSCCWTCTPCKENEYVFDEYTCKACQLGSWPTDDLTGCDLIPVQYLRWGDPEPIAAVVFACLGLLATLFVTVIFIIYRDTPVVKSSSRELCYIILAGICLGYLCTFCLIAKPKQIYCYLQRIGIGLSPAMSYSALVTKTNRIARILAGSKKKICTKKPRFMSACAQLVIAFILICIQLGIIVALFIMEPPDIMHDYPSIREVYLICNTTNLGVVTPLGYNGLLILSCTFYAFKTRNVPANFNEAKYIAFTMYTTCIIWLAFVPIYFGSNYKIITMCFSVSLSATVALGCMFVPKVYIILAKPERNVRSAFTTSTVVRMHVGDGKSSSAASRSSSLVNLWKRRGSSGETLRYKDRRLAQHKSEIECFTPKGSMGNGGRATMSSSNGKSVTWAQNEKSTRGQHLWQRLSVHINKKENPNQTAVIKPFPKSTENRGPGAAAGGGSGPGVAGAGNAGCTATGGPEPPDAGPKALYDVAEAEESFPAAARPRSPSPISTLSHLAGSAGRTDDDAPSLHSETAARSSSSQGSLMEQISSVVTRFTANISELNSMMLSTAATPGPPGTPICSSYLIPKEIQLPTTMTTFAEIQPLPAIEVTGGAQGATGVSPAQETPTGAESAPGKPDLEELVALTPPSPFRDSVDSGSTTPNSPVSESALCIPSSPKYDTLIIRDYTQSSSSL

Rattus norvegicus [8] = test: Anxiolytic activity in po dosed Wistar rat assessed as increase in water drinking time during punished period administered as suspension by Vogel punished drinking conflict test; format: functional; conditions: read-out: MED; how it was run: as §1
Plasma = test: Plasma concentration in Wistar rat at 30 mg/kg, po administered as single dose; format: ADME, organism-based; conditions: in vivo

With `O=S(=O)(c1cc(Cl)cc(Cl)c1)c1cnc2cc(F)ccc2c1-c1cccc(F)c1` as the molecule, how does the concentration at 0.75 h [1] read?
Its concentration at 0.75 h is 90.6 nM.

What about the Ki [2] of the same molecule?
The Ki was 10.7 nM.

And the CLint (Liver [3])?
The CLint was 0.41 mL/min/g.

What about the IC50 [4] of the same molecule?
Its IC50 is 35 nM.

What about the CLint (Liver [5]) of the same molecule?
Its CLint is 1.53 mL/min/g.

And the minimal effective dose (Rattus norvegicus [6])?
Its minimal effective dose is 30 mg/kg.

With `O=S(=O)(c1ccc(F)cc1)c1cnc2c(F)cccc2c1-c1ccc(Cl)cc1` as the molecule, how does the Ki [2] read?
The Ki was 16 nM.

And the inhibition [7]?
The inhibition was 91.5%.

And the CLint (Liver [3])?
The CLint was 0.28 mL/min/g.

And the CLint (Liver [5])?
The CLint was 0.06 mL/min/g.

Which minimal effective dose (Rattus norvegicus [8]) does the source give for `Cc1cccc(C#Cc2ccccc2)n1` here?
Its minimal effective dose is 3 mg/kg.

What about the CLint (Liver [3]) of the same molecule?
Its CLint is 1.61 mL/min/g.

What about the CLint (Liver [5]) of the same molecule?
The CLint was 0.19 mL/min/g.

What about the minimal effective dose (Rattus norvegicus [6]) of the same molecule?
The minimal effective dose was 3 mg/kg.

For `O=S(=O)(c1ccc(F)cc1)c1cnc2cc(Cl)ccc2c1-c1ccc(Cl)cc1`, which Ki [2] is on record?
Its Ki is 110 nM.

What about the inhibition [7] of the same molecule?
The inhibition was 92.8%.

What about the CLint (Liver [3]) of the same molecule?
The CLint was 0.21 mL/min/g.

And the CLint (Liver [5])?
Its CLint is 0.01 mL/min/g.

Which inhibition [7] does the source give for `N#Cc1ccc2ncc(S(=O)(=O)c3ccc(F)cc3)c(-c3ccc(Cl)cc3)c2c1` here?
The inhibition was 39.7%.

What about the CLint (Liver [3]) of the same molecule?
The CLint was 0.01 mL/min/g.

What about the CLint (Liver [5]) of the same molecule?
The CLint was 0.04 mL/min/g.

Which concentration at 0.75 h [1] does the source give for `O=S(=O)(c1cc(Cl)cc(Cl)c1)c1cnc2c(F)cccc2c1-c1ccc(F)cc1` here?
The concentration at 0.75 h was 119 nM.

And the Ki [2]?
Its Ki is 6.8 nM.

And the CLint (Liver [3])?
The CLint was 1.01 mL/min/g.

What about the IC50 [4] of the same molecule?
Its IC50 is 25 nM.

And the CLint (Liver [5])?
Its CLint is 1.06 mL/min/g.

And the minimal effective dose (Rattus norvegicus [6])?
Its minimal effective dose is 30 mg/kg.

With `O=S(=O)(c1ccc(F)cc1)c1cnc2cc(F)c(Cl)cc2c1-c1ccc(Cl)cc1` as the molecule, how does the inhibition [7] read?
The inhibition was 43.7%.

And the CLint (Liver [3])?
Its CLint is 0.01 mL/min/g.

What about the CLint (Liver [5]) of the same molecule?
The CLint was 0.34 mL/min/g.

With `O=S(=O)(c1ccc(F)cc1)c1cnc2ccc(F)cc2c1-c1ccc(Cl)cc1` as the molecule, how does the Ki [2] read?
Its Ki is 180 nM.

And the inhibition [7]?
The inhibition was 76.3%.

And the CLint (Liver [3])?
The CLint was 0.12 mL/min/g.

What about the CLint (Liver [5]) of the same molecule?
Its CLint is 0.4 mL/min/g.

Which concentration at 0.75 h [1] does the source give for `O=S(=O)(c1cc(Cl)cc(Cl)c1)c1cnc2cc(F)ccc2c1-c1ccc(Cl)cc1` here?
Its concentration at 0.75 h is 377 nM.

And the Ki [2]?
The Ki was 30.3 nM.

And the CLint (Liver [3])?
The CLint was 0.13 mL/min/g.

And the IC50 [4]?
Its IC50 is 94 nM.

What about the CLint (Liver [5]) of the same molecule?
Its CLint is 0.77 mL/min/g.

What about the minimal effective dose (Rattus norvegicus [6]) of the same molecule?
Its minimal effective dose is 30 mg/kg.

What does the source list for `O=S(=O)(c1ccc(F)cc1)c1cnc2c(F)cc(Cl)cc2c1-c1ccc(Cl)cc1`?
inhibition [7]: 19%; CLint (Liver [3]): 0.01 mL/min/g; CLint (Liver [5]): 0.09 mL/min/g

Which results are given for `O=S(=O)(c1ccc(F)cc1)c1cnc2c(F)c(Cl)ccc2c1-c1ccc(Cl)cc1`?
Ki [2]: 71.2 nM; inhibition [7]: 83.6%; CLint (Liver [3]): 0.01 mL/min/g; CLint (Liver [5]): 0.01 mL/min/g

With `O=S(=O)(c1ccc(F)c(F)c1)c1cnc2c(F)cccc2c1-c1ccc(Cl)cc1` as the molecule, how does the minimal effective dose (Rattus norvegicus [8]) read?
The minimal effective dose was over 30 mg/kg.

What about the concentration at 0.75 h [1] of the same molecule?
The concentration at 0.75 h was 59.7 nM.

And the CLint (Liver [3])?
The CLint was 0.28 mL/min/g.

What about the IC50 [4] of the same molecule?
Its IC50 is 13 nM.

And the CLint (Liver [5])?
Its CLint is 0.2 mL/min/g.

And the concentration (Plasma)?
The concentration was 196 nM.

And the minimal effective dose (Rattus norvegicus [6])?
The minimal effective dose was 3 mg/kg.

For `O=S(=O)(c1ccc(F)cc1)c1cnc2cc(F)ccc2c1-c1ccc(Cl)cc1`, which Ki [2] is on record?
The Ki was 38.6 nM.

And the inhibition [7]?
Its inhibition is 91.6%.

And the CLint (Liver [3])?
Its CLint is 1.23 to 1.25 mL/min/g.

And the CLint (Liver [5])?
Its CLint is 0.89 mL/min/g.

With `O=S(=O)(c1ccc(F)c(F)c1)c1cnc2cc(F)ccc2c1-c1ccc(Cl)cc1` as the molecule, how does the minimal effective dose (Rattus norvegicus [8]) read?
Its minimal effective dose is 10 mg/kg.

And the Ki [2]?
The Ki was 17.1 nM.

What about the CLint (Liver [3]) of the same molecule?
Its CLint is 0.01 mL/min/g.

What about the IC50 [4] of the same molecule?
The IC50 was 22 nM.

What about the CLint (Liver [5]) of the same molecule?
Its CLint is 1.41 mL/min/g.

And the minimal effective dose (Rattus norvegicus [6])?
The minimal effective dose was 10 mg/kg.

For `O=S(=O)(c1cc(F)cc(F)c1)c1cnc2c(F)cccc2c1-c1ccc(F)cc1`, which concentration at 0.75 h [1] is on record?
The concentration at 0.75 h was 151 nM.

What about the Ki [2] of the same molecule?
Its Ki is 13.3 nM.

What about the CLint (Liver [3]) of the same molecule?
Its CLint is 0.69 mL/min/g.

And the IC50 [4]?
The IC50 was 12 nM.

What about the CLint (Liver [5]) of the same molecule?
The CLint was 0.63 mL/min/g.

And the minimal effective dose (Rattus norvegicus [6])?
The minimal effective dose was 30 mg/kg.

With `O=S(=O)(c1ccc(F)cc1)c1cnc2ccc(Cl)cc2c1-c1ccc(Cl)cc1` as the molecule, how does the inhibition [7] read?
Its inhibition is 58.3%.

And the CLint (Liver [3])?
Its CLint is 0.01 mL/min/g.

What about the CLint (Liver [5]) of the same molecule?
Its CLint is 0.2 mL/min/g.

For `O=S(=O)(c1ccc(F)cc1)c1cnc2cc(Cl)c(F)cc2c1-c1ccc(Cl)cc1`, which inhibition [7] is on record?
Its inhibition is 48%.

And the CLint (Liver [3])?
The CLint was 0.01 mL/min/g.

And the CLint (Liver [5])?
Its CLint is 0.57 mL/min/g.

Which results are given for `N#Cc1ccc2c(-c3ccc(Cl)cc3)c(S(=O)(=O)c3ccc(F)cc3)cnc2c1`?
inhibition [7]: 8.7%; CLint (Liver [3]): 0.01 mL/min/g; CLint (Liver [5]): 0.01 mL/min/g

For `O=S(=O)(c1cccc(F)c1)c1cnc2c(F)cccc2c1-c1ccc(F)cc1`, which concentration at 0.75 h [1] is on record?
The concentration at 0.75 h was 1210 nM.

And the Ki [2]?
Its Ki is 31.6 nM.

What about the CLint (Liver [3]) of the same molecule?
The CLint was 0.19 mL/min/g.

What about the IC50 [4] of the same molecule?
The IC50 was 69 nM.

And the CLint (Liver [5])?
Its CLint is 0.2 mL/min/g.

And the minimal effective dose (Rattus norvegicus [6])?
Its minimal effective dose is 30 mg/kg.
